Source: ChEMBL document CHEMBL1145002, “Isoform-selective substrates of nitric oxide synthase” (J Med Chem, 2003)

How the values were obtained:
[1] = molecular target: T1, Nitric oxide synthase, inducible (Mus musculus) (UniProt P29477); assay: Evaluation as substrate of Inducible nitric oxide synthase by hemoglobin assay using NOHA as control; type: functional
T1 sequence (whole entry): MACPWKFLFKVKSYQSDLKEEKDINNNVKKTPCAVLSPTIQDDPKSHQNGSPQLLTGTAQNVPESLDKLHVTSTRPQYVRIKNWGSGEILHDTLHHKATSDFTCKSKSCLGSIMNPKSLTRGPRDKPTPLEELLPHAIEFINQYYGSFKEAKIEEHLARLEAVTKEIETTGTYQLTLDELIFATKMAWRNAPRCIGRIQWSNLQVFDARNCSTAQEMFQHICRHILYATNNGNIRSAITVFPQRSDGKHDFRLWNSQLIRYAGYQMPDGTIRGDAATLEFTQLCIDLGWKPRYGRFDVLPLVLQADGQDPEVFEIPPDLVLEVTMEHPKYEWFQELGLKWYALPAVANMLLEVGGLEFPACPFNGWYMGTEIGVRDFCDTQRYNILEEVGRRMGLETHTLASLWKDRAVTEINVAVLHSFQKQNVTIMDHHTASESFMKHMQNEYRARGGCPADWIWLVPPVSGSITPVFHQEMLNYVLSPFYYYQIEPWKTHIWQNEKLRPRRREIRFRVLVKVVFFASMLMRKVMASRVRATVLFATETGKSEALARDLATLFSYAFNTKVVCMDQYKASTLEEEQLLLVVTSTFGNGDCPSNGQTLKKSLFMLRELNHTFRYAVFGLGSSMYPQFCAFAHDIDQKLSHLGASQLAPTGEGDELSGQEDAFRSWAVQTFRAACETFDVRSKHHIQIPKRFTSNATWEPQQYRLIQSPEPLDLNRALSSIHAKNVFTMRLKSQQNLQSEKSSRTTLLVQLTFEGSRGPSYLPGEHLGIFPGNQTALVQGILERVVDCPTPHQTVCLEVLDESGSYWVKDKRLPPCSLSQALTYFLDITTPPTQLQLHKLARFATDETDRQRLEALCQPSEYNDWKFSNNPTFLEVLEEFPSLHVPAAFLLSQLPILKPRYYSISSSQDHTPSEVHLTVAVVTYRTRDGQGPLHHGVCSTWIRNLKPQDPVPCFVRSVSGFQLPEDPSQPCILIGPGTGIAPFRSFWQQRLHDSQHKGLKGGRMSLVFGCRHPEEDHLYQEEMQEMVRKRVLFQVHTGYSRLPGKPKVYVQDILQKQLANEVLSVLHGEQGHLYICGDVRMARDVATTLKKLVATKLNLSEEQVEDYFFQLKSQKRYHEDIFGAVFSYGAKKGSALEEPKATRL
In short: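 Initial NO-synthesis rate at 37 °C by spectrophotometric oxyhemoglobin assay. The cuvette held 0.5–1 unit enzyme in 50 mM HEPES pH 7.4 with 15 μM oxyhemoglobin, SOD, catalase, 200 μM NADPH, 4 μM FAD/FMN, 5 μM BH₄, 2–5 mM DTT, 0.5 mM substrate and 1 mM magnesium acetate. Methemoglobin formation was followed at 401 nm (ε 38 mM⁻¹ cm⁻¹). Rates are given as % of NOHA, mean ± SD, n≥3.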

[2] = molecular target: T2, Nitric oxide synthase 3 (Homo sapiens) (UniProt P29474); assay: Evaluation as substrate of endothelial nitric oxide synthase by hemoglobin assay using NOHA as control
T2 sequence (whole entry): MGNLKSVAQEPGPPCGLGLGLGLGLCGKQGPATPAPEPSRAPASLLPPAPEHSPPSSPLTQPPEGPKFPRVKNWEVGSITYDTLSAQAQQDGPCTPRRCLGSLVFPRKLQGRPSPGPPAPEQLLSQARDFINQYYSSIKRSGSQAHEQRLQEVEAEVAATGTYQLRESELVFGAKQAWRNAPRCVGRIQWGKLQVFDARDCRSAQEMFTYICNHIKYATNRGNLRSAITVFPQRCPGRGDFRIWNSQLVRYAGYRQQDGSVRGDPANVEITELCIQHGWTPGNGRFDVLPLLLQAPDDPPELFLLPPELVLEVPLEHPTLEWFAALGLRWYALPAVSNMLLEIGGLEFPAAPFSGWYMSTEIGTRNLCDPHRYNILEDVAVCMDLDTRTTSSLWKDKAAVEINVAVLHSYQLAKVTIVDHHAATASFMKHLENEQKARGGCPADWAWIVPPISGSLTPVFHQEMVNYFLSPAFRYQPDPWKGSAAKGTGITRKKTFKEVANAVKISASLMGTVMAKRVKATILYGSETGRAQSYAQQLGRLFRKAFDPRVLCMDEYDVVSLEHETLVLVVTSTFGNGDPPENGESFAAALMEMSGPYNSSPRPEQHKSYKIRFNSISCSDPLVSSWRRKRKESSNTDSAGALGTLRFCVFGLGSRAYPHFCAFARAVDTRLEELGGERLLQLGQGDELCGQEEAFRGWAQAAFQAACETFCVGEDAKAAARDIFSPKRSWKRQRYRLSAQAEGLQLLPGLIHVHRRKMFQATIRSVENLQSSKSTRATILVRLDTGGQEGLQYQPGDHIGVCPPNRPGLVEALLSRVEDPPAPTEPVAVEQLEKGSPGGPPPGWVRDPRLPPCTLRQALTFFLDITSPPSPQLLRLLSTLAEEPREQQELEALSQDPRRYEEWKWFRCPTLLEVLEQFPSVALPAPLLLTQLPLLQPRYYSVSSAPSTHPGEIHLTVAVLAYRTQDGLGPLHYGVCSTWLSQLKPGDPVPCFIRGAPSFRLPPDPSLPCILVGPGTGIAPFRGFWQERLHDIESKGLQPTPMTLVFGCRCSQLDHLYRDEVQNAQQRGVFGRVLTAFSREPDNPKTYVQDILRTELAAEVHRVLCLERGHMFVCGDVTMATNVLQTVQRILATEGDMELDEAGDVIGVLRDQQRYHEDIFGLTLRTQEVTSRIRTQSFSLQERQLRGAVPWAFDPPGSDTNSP
In short: (§1)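 Oxyhemoglobin-to-methemoglobin conversion was read at 401 nm (ε 38 mM⁻¹ cm⁻¹) at 37 °C to give initial NO rates. Conditions were 0.5–1 unit enzyme in 50 mM HEPES pH 7.4 with 15 μM oxyhemoglobin, SOD, catalase, 200 μM NADPH, 4 μM FAD/FMN, 5 μM BH₄, 2–5 mM DTT and 0.5 mM substrate, plus 1 mM CaCl₂ and 10 μg/mL CaM. Rates are reported relative to NOHA (100%), mean ± SD of ≥3 experiments.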

[3] = molecular target: Nitric oxide synthase 1 (Rattus norvegicus) (UniProt P29476); assay: Evaluation as substrate of Neuronal nitric oxide synthase by hemoglobin assay using NOHA as control; in short: as §1
Chain of Nitric oxide synthase 1 (Rattus norvegicus) (P29476 whole entry): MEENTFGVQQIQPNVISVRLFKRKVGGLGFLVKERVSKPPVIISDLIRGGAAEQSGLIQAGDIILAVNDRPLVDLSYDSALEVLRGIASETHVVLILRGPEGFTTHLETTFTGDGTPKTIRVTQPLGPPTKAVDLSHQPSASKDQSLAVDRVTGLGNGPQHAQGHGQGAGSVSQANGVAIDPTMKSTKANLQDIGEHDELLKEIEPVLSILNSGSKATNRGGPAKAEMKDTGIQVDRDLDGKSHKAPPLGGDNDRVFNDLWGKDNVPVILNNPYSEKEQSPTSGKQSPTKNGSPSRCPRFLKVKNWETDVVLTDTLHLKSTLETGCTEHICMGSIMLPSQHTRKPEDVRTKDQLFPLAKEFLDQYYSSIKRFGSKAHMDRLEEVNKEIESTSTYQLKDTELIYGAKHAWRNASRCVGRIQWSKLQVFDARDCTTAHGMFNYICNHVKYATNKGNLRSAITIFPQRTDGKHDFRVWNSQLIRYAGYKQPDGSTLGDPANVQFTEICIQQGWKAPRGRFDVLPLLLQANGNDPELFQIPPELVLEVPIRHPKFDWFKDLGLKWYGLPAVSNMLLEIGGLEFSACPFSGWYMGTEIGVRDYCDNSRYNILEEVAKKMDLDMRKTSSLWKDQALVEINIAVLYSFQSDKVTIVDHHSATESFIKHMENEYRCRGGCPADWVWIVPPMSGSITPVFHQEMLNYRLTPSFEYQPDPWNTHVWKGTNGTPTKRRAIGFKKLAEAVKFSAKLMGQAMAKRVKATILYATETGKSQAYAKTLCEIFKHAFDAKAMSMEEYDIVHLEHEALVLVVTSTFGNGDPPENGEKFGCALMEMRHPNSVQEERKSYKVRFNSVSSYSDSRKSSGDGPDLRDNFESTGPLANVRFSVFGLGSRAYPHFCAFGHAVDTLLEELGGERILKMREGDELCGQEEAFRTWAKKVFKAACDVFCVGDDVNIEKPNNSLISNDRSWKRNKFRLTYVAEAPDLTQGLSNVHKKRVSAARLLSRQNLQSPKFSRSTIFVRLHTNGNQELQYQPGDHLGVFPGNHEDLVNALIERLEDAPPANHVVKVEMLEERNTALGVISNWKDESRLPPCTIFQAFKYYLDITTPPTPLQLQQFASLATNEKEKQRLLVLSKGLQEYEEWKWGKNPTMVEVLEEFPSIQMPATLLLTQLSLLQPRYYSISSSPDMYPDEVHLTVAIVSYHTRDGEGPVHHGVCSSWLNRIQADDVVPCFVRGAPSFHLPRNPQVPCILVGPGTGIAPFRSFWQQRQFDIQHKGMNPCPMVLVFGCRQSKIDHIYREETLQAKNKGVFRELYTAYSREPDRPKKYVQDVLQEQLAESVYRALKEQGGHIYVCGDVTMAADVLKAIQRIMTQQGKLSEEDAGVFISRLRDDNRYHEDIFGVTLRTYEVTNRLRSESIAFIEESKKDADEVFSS

SMILES | NO formation [1] | NO formation [2] | NO formation [3]
N/C(=N\O)N1CCOCC1 | < 0.5% | < 0.5% | < 0.5%
CCCC/N=C(/N)NOCc1ccccc1 | < 0.5% | < 0.5% | < 0.5%
CCCCN(C)C(=N)NO | < 0.5% | < 0.5% | < 0.5%
CCCC/N=C(/N)NOC | < 0.5% | < 0.5% | < 0.5%
CC1CC1CN=C(N)N (stereo not drawn) | < 0.5% | < 0.5% | < 0.5%
C/C=C/CN=C(N)N | < 0.5% | < 0.5% | < 0.5%
CC(C)NC(=N)NO | 15% | 38% | 70%
N=C(N)NCC1CC1 | < 0.5% | < 0.5% | < 0.5%
N/C(=N/C1CC1)NO | < 0.5% | 26% | 70%
C#CCC/N=C(/N)NO | 28% | < 0.5% | 37%
CCCCN/C(N)=N/O | 42% | 20% | 64%
N=C(N)NCCC[C@H](N)C(=O)O | 50% | 38% | 72%
N/C(=N\O)N1CCCC1 | < 0.5% | < 0.5% | < 0.5%
C/C=C/C/N=C(/N)NO | < 0.5% | < 0.5% | 5%
N/C(=N/CC1CC1)NO | < 0.5% | < 0.5% | < 0.5%
CCCCN=C(N)N | 6% | < 0.5% | < 0.5%
